Assays:
recombinant human ACSS1 = molecular target: T1, recombinant human ACSS1 (Homo sapiens, UniProt Q9NUB1); experiment: TranScreener AMP biochemical assay of ACSS1 activity; conditions: regardless of the substrate (acetate or propionate)
T1 sequence (Q9NUB1 38-689): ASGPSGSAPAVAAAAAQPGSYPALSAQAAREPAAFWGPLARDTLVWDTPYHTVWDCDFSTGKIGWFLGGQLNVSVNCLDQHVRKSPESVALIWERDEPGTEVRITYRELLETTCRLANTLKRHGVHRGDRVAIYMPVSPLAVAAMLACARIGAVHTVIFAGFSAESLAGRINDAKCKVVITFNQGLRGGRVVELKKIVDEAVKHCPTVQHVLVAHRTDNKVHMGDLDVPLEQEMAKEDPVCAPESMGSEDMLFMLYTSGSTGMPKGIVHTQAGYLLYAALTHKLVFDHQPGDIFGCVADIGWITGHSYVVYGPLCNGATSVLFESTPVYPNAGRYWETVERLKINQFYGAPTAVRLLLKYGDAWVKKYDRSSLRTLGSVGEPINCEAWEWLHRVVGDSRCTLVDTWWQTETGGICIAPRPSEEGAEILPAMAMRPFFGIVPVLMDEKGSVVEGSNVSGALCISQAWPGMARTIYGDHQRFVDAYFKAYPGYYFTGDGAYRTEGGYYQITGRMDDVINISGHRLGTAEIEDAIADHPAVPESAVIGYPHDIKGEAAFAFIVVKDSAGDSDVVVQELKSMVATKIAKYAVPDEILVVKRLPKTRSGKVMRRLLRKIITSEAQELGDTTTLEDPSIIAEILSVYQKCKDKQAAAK
Summary of the method: (§1)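 Test compound was serially diluted in DMSO and added to ACSS1 (2 nM) or ACSS3 (25 nM). Acetate reaction: HEPES pH 7.4 buffer with 140 mM NaCl; final 5 mM acetate, 50 μM ATP, 5 μM CoA. Propionate reaction: HEPES/KCl/CHAPS buffer; final 5 mM propionate, 10 μM ATP, 100 μM CoA. Incubation 120 min, then AMP detected by terbium-antibody/tracer TR-FRET after 30 min. Percent inhibition was set against no-enzyme and DMSO controls.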

recombinant human ACSS3 = molecular target: T2, recombinant human ACSS3 (Homo sapiens, UniProt Q9H6R3); experiment: TranScreener AMP biochemical assay of ACSS3 activity; conditions: regardless of the substrate (acetate or propionate)
T2 sequence (Q9H6R3 30-686): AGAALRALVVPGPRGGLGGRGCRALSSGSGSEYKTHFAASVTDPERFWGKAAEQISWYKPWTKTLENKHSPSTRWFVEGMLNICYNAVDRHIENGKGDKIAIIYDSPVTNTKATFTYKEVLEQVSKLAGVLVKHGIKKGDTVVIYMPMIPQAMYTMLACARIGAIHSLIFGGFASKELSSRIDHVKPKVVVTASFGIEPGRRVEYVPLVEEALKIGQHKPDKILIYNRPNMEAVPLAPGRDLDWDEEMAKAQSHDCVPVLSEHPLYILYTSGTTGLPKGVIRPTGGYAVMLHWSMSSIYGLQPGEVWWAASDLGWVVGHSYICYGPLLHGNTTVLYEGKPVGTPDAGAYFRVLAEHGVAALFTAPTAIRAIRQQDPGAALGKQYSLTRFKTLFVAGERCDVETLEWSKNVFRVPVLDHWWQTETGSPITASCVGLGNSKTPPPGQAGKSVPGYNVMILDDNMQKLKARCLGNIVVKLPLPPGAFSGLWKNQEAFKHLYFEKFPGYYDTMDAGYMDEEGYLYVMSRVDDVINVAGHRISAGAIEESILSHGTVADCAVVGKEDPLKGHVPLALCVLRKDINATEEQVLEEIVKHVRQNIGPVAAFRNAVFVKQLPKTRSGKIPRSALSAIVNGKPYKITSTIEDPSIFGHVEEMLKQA
Summary of the method: as §1

Water solubility in PBS = type: physicochemical; conditions: PBS buffer pH 7.4, room temperature
Summary of the method: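 10 mg test compound in 1 mL PBS pH 7.4, sonicated 30 min, vortexed 30 min at low speed, then left 16–24 h at room temperature. Filtered (0.22 μm) and 10-fold serially diluted in triplicate in ACN:water (1:1). Internal standard added; LC-MS/MS quantitation against a five-standard calibration curve.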

MDA-MB-468 cells = experiment: ERK phosphorylation immunoblot in MDA-MB-468 cells; type: cell-based, human
BT474 cells = experiment: ERK phosphorylation immunoblot in BT474 cells; type: cell-based, human
SKBr3 cells = experiment: ERK phosphorylation immunoblot in SKBr3 cells; type: cell-based, human

Structure (SMILES)	inhibitory activity towards ACSS1 (recombinant human ACSS1)	inhibitory activity towards ACSS3 (recombinant human ACSS3)	aqueous solubility (Water solubility in PBS)	phosphorylation of ERK (MDA-MB-468 cells)	phosphorylation of ERK (BT474 cells)	phosphorylation of ERK (SKBr3 cells)
COCCNC(=O)Nc1ccc2nc(-c3cccs3)c(-c3cccs3)nc2c1 [VY-3-249, 1-(2,3-di(thiophen-2-yl)quinoxalin-6-yl)-3-(2-methoxyethyl)urea, reference compound]	neither VY-3-249 nor VY-3-135 displayed any inhibitory activity	neither VY-3-249 nor VY-3-135 displayed any inhibitory activity	poorly soluble	–	–	–
CS(=O)(=O)CCNCc1ccc(-c2ccc3ncnc(Nc4ccc(OCc5cccc(F)c5)c(Cl)c4)c3c2)o1 [lapatinib]	–	–	–	decreases phosphorylation of ERK	decreases phosphorylation of ERK	decreases phosphorylation of ERK

Reference: paper PMC8026699 (Cancer research, 2021)
